Results: ChEMBL document CHEMBL6092204, “Synthesis of pyridyl pyrimidine hedgehog signaling pathway inhibitors and their antitumor activity in human pancreatic cancer” (Eur J Med Chem, 2024)
Activity calls are given as the source filed them. The rule behind the calls is not given here.

Experiments:
BXPC-3 [1] = assay: Induction of apoptosis in human BXPC-3 cells assessed as late apoptotic cells at 10 uM incubated for 48 hrs by Annexin V-FITC/PI staining based flow cytometry (reference value: 6.72 %); assay type: functional
BXPC-3 [2] = assay: Induction of apoptosis in human BXPC-3 cells assessed as early apoptotic cells at 2.5 uM incubated for 48 hrs by Annexin V-FITC/PI staining based flow cytometry (reference value: 1.11 %); assay type: functional
[3] = Toxicity in BALB/c nude mouse xenografted with human BxPC-3 cells assessed as inflammatory infiltration in liver at 5 to 15 mg/kg, ip qd for 21 days by H and E staining based analysis; settings: in vivo, 504 h
[4] = Toxicity in BALB/c nude mouse xenografted with human BxPC-3 cells assessed as tissue fibrosis in lung at 5 to 15 mg/kg, ip qd for 21 days by H and E staining based analysis; settings: in vivo, 504 h
BXPC-3 [5] = assay: Inhibition of cell migration in human BXPC-3 cells incubated for 48 hrs by crystal violet staining based transwell assay; assay type: functional; settings: dose 2.5-10 µM
Method in brief: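 Cells at 1.5×10^5 cells/mL in serum-free medium containing drug were added to the upper Transwell chamber (200 μL), with medium containing 10% FBS below. After 48 h, non-migrated cells were swabbed off. Inserts were fixed in 4% paraformaldehyde for 15-20 min and stained with 0.5% crystal violet. Cells were counted in four random fields at 100×; n = 3.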

BXPC-3 [6] = assay: Inhibition of Hh signaling pathway in human BXPC-3 cells assessed as reduction in Ptch1 mRNA level incubated for 48 hrs by qRT-PCR analysis; assay type: cell-based
Method in brief: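 Total RNA was extracted by column kit after 48 h treatment and checked spectrophotometrically. Gli1 and Ptch1 transcripts were quantified by real-time RT-qPCR with GAPDH as internal control. Results are fold change relative to the untreated group; three separate experiments.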

[7] = Toxicity in BALB/c nude mouse xenografted with human BxPC-3 cells assessed as cellular edema in spleen at 5 to 15 mg/kg, ip qd for 21 days by H and E staining based analysis; settings: in vivo, 504 h
BXPC-3 [8] = assay: Induction of apoptosis in human BXPC-3 cells assessed as early apoptotic cells at 8 uM incubated for 48 hrs by Annexin V-FITC/PI staining based flow cytometry (reference value: 1.11 %); assay type: functional
BXPC-3 [9] = assay: Induction of cell cycle arrest in human BXPC-3 cells assessed as accumulation at G2 phase at 2.5 uM incubated for 48 hrs by PI/RNase staining based flow cytometry (reference value: 8.15 %); assay type: functional
[10] = Toxicity in BALB/c nude mouse xenografted with human BxPC-3 cells assessed as inflammatory infiltration in heart at 5 to 15 mg/kg, ip qd for 21 days by H and E staining based analysis; settings: in vivo, 504 h
[11] = Toxicity in BALB/c nude mouse xenografted with human BxPC-3 cells assessed as cellular edema in lung at 5 to 15 mg/kg, ip qd for 21 days by H and E staining based analysis; settings: in vivo, 504 h
BXPC-3 [12] = assay: Induction of apoptosis in human BXPC-3 cells assessed as viable cells at 10 uM incubated for 48 hrs by Annexin V-FITC/PI staining based flow cytometry (reference value: 91.5 %); assay type: functional; settings: read-out: Activity
BXPC-3 [13] = assay: Induction of apoptosis in human BXPC-3 cells assessed as viable cells at 8 uM incubated for 48 hrs by Annexin V-FITC/PI staining based flow cytometry (reference value: 91.5 %); assay type: functional; settings: read-out: Activity
BxPC-3 [14] = assay: Antitumor activity aginst human BxPC-3 cells xenografted in BALB/c nude mouse assessed as decrease in tumor weight at 15 mg/kg, ip qd for 21 days; settings: time 21.0 day
PANC-1 [15] = assay: Induction of cell cycle arrest in human PANC-1 cells assessed as accumulation at G1 phase at 2.5 uM incubated for 48 hrs by PI/RNase staining based flow cytometry (reference value: 82.0 %); assay type: functional
BXPC-3 [16] = assay: Induction of cell cycle arrest in human BXPC-3 cells assessed as accumulation at S phase at 5 uM incubated for 48 hrs by PI/RNase staining based flow cytometry (reference value: 8.18 %); assay type: functional
PANC-1 [17] = assay: Inhibition of cell migration in human PANC-1 cells incubated for 24 hrs by wound healing assay; assay type: functional, cell-based; settings: dose 2.5-10 µM
Method in brief: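 Monolayers at 80-90% confluence were scratched with a cross and washed three times with PBS. Eight fields were imaged at 0 h. Cells were then incubated with compound in medium containing 2% FBS, and the same fields were re-imaged at 24 h (100×). Closure % = (area 0 h − area 24 h)/area 0 h × 100; n = 3.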

PANC-1 [18] = assay: Induction of apoptosis in human PANC-1 cells assessed as viable cells at 5 uM incubated for 48 hrs by Annexin V-FITC/PI staining based flow cytometry (reference value: 93.2 %); assay type: functional; settings: read-out: Activity
PANC-1 [19] = assay: Induction of apoptosis in human PANC-1 cells assessed as early apoptotic cells at 2.5 uM incubated for 48 hrs by Annexin V-FITC/PI staining based flow cytometry (reference value: 1.88 %); assay type: functional
PANC-1 [20] = assay: Induction of cell cycle arrest in human PANC-1 cells assessed as accumulation at S phase at 5 uM incubated for 48 hrs by PI/RNase staining based flow cytometry (reference value: 7.58 %); assay type: functional
PANC-1 [21] = assay: Induction of apoptosis in human PANC-1 cells assessed as necrotic cells at 5 uM incubated for 48 hrs by Annexin V-FITC/PI staining based flow cytometry (reference value: 2.24 %); assay type: functional
[22] = Toxicity in BALB/c nude mouse xenografted with human BxPC-3 cells assessed as tissue fibrosis in liver at 5 to 15 mg/kg, ip qd for 21 days by H and E staining based analysis; settings: in vivo, 504 h
BXPC-3 [23] = assay: Induction of apoptosis in human BXPC-3 cells assessed as early apoptotic cells at 10 uM incubated for 48 hrs by Annexin V-FITC/PI staining based flow cytometry (reference value: 1.11 %); assay type: functional
BXPC-3 [24] = assay: Induction of cell cycle arrest in human BXPC-3 cells assessed as accumulation at G1 phase at 2.5 uM incubated for 48 hrs by PI/RNase staining based flow cytometry (reference value: 84.2 %); assay type: functional
BXPC-3 [25] = assay: Inhibition of Hh signaling pathway in human BXPC-3 cells assessed as reduction in Gli1 level incubated for 48 hrs by Western blot analysis; assay type: cell-based; settings: dose 2.5-10 µM
Method in brief: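 Cells were treated in 6-well plates for 48 h, lysed by sonication in RIPA with PMSF, and quantified by BCA. 20-30 μg protein was run on 6-12% gradient SDS-PAGE and transferred to PVDF. Membranes were blocked 2 h at room temperature, probed with anti-Gli1 overnight at 4 °C and secondary 1.5 h at room temperature, then developed by ECL. Densitometry was normalised to β-actin; three separate experiments.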

BxPC-3 [26] = assay: Antitumor activity aginst human BxPC-3 cells xenografted in BALB/c nude mouse assessed as decrease in tumor volume at 10 mg/kg, ip qd for 21 days relative to control; set-up: scale not given: the % may be the effect or the level left; settings: time 21 day

Which Activity (BXPC-3 [1]) does the source give for CN(C)Cc1ccc(NC(=O)c2ccc(Nc3nccc(-c4cccnc4)n3)cc2)cc1 here?
The Activity was 24%.

What about the Activity (BXPC-3 [2]) of the same molecule?
Its Activity is 2.11%.

What about the Activity [3] of the same molecule?
Its Activity is “Non-toxic”.

And the Activity [4]?
The Activity was “Non-toxic”.

And the inhibition (BXPC-3 [5])?
Its inhibition is “Dose-dependent-effect”.

And the inhibition (BXPC-3 [6])?
Its inhibition is “Dose-dependent-effect”.

What about the Activity [7] of the same molecule?
The Activity was “Non-toxic”.

What about the Activity (BXPC-3 [8]) of the same molecule?
Its Activity is 2.65%.

What about the Activity (BXPC-3 [9]) of the same molecule?
Its Activity is 11.3%.

And the Activity [10]?
Its Activity is “Non-toxic”.

What about the Activity [11] of the same molecule?
The Activity was “Non-toxic”.

What about the viability at 10 µM (BXPC-3 [12]) of the same molecule?
The viability at 10 µM was 71.8%.

And the viability at 8 µM (BXPC-3 [13])?
Its viability at 8 µM is 82.5%.

And the Activity (BxPC-3 [14])?
Its Activity is “Active”.

And the Activity (PANC-1 [15])?
Its Activity is 83.7%.

What about the Activity (BXPC-3 [16]) of the same molecule?
Its Activity is 4.09%.

And the inhibition (PANC-1 [17])?
The inhibition was “Dose-dependent-effect”.

And the viability at 5 µM (PANC-1 [18])?
Its viability at 5 µM is 87.3%.

And the Activity (PANC-1 [19])?
Its Activity is 1.97%.

And the Activity (PANC-1 [20])?
The Activity was 8.18%.

And the Activity (PANC-1 [21])?
Its Activity is 2.39%.

What about the Activity [22] of the same molecule?
The Activity was “Non-toxic”.

And the Activity (BXPC-3 [23])?
Its Activity is 1.86%.

And the Activity (BXPC-3 [24])?
Its Activity is 72.7%.

And the inhibition (BXPC-3 [25])?
The inhibition was “Dose-dependent-effect”.

What about the Activity (BxPC-3 [26]) of the same molecule?
The Activity was 80%.
